Assay results: ChEMBL document CHEMBL4823272 (Eur J Med Chem, 2021)
Calls of active or inactive are those of the source. No cut-off for these calls is given here.

Tests used:
[1] = target: T1, Amyloid-beta precursor protein (Homo sapiens, UniProt P05067); test: Inhibition of human amyloid beta (1 to 40) fibrillization at 100 uM measured every 15 mins by Thioflavin-T fluorescence assay relative to control
[2] = target: T1, Amyloid-beta precursor protein; test: Inhibition of human biotinylated amyloid beta (1 to 42) oligomerization measured after 1 hr by ELISA
Summary of the method: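 HFIP/TFA-treated biotinylated Aβ1-42 in DMSO/OFB buffer incubated with compound 1 h at room temperature, stopped with 0.3% Tween 20. Captured on NeutrAvidin-coated plates blocked with OFB-T (pH 7.50), 2 h at 150 rpm. Streptavidin-HRP 1:10,000 for 1 h, TMB/H₂O₂, stopped with 2% H₂SO₄, read at 450 nm. IC50 from 4-parameter logistic fit normalized to DMSO and Tween-20 controls.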

[3] = system: SIM-A9; test: Induction of phagocytosis in LPS-stimulated mouse SIM-A9 cells assessed as increase in FITC signal measured after 24 hrs by FITC analysis; type: functional, cell-based
Summary of the method: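 SIM-A9 cells given LPS plus compound for 24 h, then FITC-labelled killed E. coli bioparticles at 0.125 mg/mL final for 1 h at 37 °C. Extracellular signal quenched with 0.4% trypan blue. Intracellular FITC read at Ex 494/Em 518. Mean ± SD.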

[4] = Ratio of drug concentration in brain to plasma of CD-1 mouse at 5 mg/kg, po after 2.5 hrs; type: ADME, organism-based; details: read-out: BPR
Summary of the method: (§1)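 Male CD-1 mice dosed 5 mg/kg orally, n = 3 per time point. At 0.5 and 2.5 h, blood taken by cardiac puncture, then transcardial PBS perfusion. Brains homogenized in three volumes of PBS. Samples precipitated with cold acetonitrile, supernatant diluted with two volumes of 0.1% formic acid water, measured by LC-MS/MS. Brain/plasma ratio from these levels.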

[5] = Drug concentration in CD-1 mouse plasma at 5 mg/kg, po measured after 2.5 hrs by LC-MS/MS analysis; type: ADME, organism-based
Summary of the method: as §1

[6] = Drug concentration in CD-1 mouse plasma at 5 mg/kg, po measured after 0.5 hrs by LC-MS/MS analysis; type: ADME, organism-based
Summary of the method: as §1

[7] = Ratio of drug concentration in brain to plasma of CD-1 mouse at 5 mg/kg, po after 0.5 hrs; type: ADME, organism-based; details: read-out: BPR
Summary of the method: as §1

[8] = Drug concentration in CD-1 mouse brain at 5 mg/kg, po measured after 0.5 hrs by LC-MS/MS analysis; type: ADME, organism-based
Summary of the method: as §1

[9] = Drug concentration in CD-1 mouse brain at 5 mg/kg, po measured after 2.5 hrs by LC-MS/MS analysis; type: ADME, organism-based
Summary of the method: as §1

[10] = system: SIM-A9; test: Anti-inflammatory activity in LPS-stimulated mouse SIM-A9 cells assessed as downregulation of iNOS expression at 2.7 uM measured after 24 hrs by Western blot analysis; type: functional, cell-based
Summary of the method: (§2)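 SIM-A9 murine microglia in DMEM-F12 with 10% FBS and 5% horse serum, seeded 0.25 × 10⁶ cells/well one day before. Stimulated with 5 ng/mL LPS plus compound for 24 h. Cells lysed in RIPA with protease inhibitors, protein by Micro BCA. Equal protein on SDS-PAGE, PVDF transfer, probed with iNOS, COX-2 and tubulin antibodies (1:1000), HRP chemiluminescence.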

[11] = system: SIM-A9; test: Anti-inflammatory activity in mouse SIM-A9 cells assessed as inhibition of LPS-induced NO production at 2.7 uM measured after 24 hrs by Griess reagent based assay; type: functional, cell-based
Summary of the method: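 SIM-A9 cells given 5 ng/mL LPS with compound for 24 h. Conditioned medium mixed with sulfanilamide, then N-naphthyl-ethylenediamine, 5–10 min dark at room temperature. Absorbance at 520–550 nm, NO quantified against a standard curve. n = 3.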

[12] = system: SIM-A9; test: Anti-inflammatory activity in mouse SIM-A9 cells assessed as inhibition of LPS-induced IL-6 production at 2.7 uM measured after 24 hrs by ELISA; type: functional, cell-based
Summary of the method: (§3)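 SIM-A9 cells seeded 0.25 × 10⁶/well a day ahead, then given 5 ng/mL LPS with compound for 24 h. Supernatants assayed by sandwich ELISA: capture antibody 1:250, detection antibody 1:250, avidin-HRP, TMB, stop with 2 N H₂SO₄. Read at 450 nm, 570 nm correction. Mean ± SD, n = 3.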

[13] = system: SIM-A9; test: Anti-inflammatory activity in mouse SIM-A9 cells assessed as inhibition of LPS-induced TNF-alpha production at 2.7 uM measured after 24 hrs by ELISA; type: functional, cell-based
Summary of the method: as §3

[14] = system: SIM-A9; test: Anti-inflammatory activity in LPS-stimulated mouse SIM-A9 cells assessed as downregulation of COX-2 expression at 2.7 uM measured after 24 hrs by Western blot analysis; type: functional, cell-based
Summary of the method: as §2

T1 sequence (P05067 whole entry): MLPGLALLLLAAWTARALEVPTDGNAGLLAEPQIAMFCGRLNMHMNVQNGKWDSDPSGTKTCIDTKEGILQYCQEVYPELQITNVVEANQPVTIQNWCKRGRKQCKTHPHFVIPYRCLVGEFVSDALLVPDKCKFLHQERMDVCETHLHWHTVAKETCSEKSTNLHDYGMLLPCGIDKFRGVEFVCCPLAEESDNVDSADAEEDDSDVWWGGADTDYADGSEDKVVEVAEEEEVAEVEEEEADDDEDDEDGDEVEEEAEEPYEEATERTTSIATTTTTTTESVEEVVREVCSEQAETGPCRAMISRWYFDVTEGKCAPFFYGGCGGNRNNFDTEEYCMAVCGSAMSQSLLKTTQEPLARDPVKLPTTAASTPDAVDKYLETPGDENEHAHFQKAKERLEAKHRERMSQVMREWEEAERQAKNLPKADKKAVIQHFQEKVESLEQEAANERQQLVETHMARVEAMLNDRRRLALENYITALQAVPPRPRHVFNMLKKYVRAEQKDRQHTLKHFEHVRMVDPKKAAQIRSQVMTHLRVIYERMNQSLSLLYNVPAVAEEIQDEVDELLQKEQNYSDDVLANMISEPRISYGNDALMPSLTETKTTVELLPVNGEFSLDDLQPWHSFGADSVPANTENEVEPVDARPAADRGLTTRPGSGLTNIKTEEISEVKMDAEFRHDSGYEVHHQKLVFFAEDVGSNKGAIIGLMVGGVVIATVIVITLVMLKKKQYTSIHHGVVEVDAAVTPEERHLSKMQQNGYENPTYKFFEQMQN

| SMILES | inhibition [1] | IC50 [2] | further results |
| --- | --- | --- | --- |
| O=C(O)c1cc(S(=O)(=O)N2CCCCC2)c(Cl)cc1NCc1ccco1 | 19.1% | Not Active |  |
| O=C(O)c1cc(C(=O)N2CCCCC2)c(Cl)cc1NCc1ccco1 | 11% | Not Active |  |
| O=C(O)c1cc(S(=O)(=O)NCCc2ccccc2)c(Cl)cc1NCc1ccco1 | inactive | Not Active |  |
| O=C(O)c1ccc(Cl)cc1NCc1ccco1 | 20.2% | Not Active |  |
| O=C(O)c1cc(S(=O)(=O)NCc2ccccc2)c(Cl)cc1NCc1ccco1 | 11.8% | Not Active |  |
| O=C(O)c1cc(C(=O)N2CCOCC2)c(Cl)cc1NCc1ccco1 | 34% | Not Active |  |
| Cc1ccc(CNS(=O)(=O)c2cc(C(=O)O)c(NCc3ccco3)cc2Cl)cc1 | inactive | Not Active |  |
| OC(c1ccc(Br)cc1NCc1ccco1)C(F)(F)F (stereo not drawn) | 81.3% | Not Active | Activity [10]: Active; Activity [11]: Active; Activity [12]: Active; Activity [13]: Active; Activity [14]: Active |
| OC(c1ccc(Br)cc1NCc1cscn1)C(F)(F)F (stereo not drawn) | 33% | Not Active | Activity [3]: Active |
| CNS(=O)(=O)c1cc(C(=O)O)c(NCC2CCCO2)cc1Cl (stereo not drawn) | 17.5% |  | IC50 ([2]; read-out: IC50): 136 µM |
| O=C(O)c1cc(S(=O)(=O)N2CCOCC2)c(Cl)cc1NCc1ccco1 | inactive |  |  |
| CN(C)C(=O)c1cc(C(=O)O)c(NCc2ccco2)cc1Cl | 18.4% | Not Active |  |
| COc1ccc(C(O)C(F)(F)F)c(NCc2ccco2)c1 (stereo not drawn) | 36.8% | Not Active |  |
| O=C(O)c1ccc(F)cc1NCc1ccco1 | 12.4% |  |  |
| OC(c1ccc(Cl)cc1NCc1ccco1)C(F)(F)F (stereo not drawn) | 60.7% | Not Active | Activity [10]: Active; Activity [11]: Active; Activity [12]: Active; Activity [13]: Active; Activity [14]: Active |
| NC(=O)c1cc(C(=O)O)c(NCc2ccco2)cc1Cl | 32.4% | Not Active |  |
| O=C(O)c1cc(S(=O)(=O)NC2CCCCC2)c(Cl)cc1NCc1ccco1 | 11.3% |  |  |
| COc1ccc(C(O)C(F)(F)F)c(NCc2cscn2)c1 (stereo not drawn) | 6.49% |  |  |
| O=C(Nc1ccccc1)c1cc(C(=O)O)c(NCc2ccco2)cc1Cl | 29.4% | Not Active |  |
| OC(c1ccc(Cl)cc1NCc1cscn1)C(F)(F)F (stereo not drawn) | 27.9% | Not Active |  |
| CCNC(=O)c1cc(C(=O)O)c(NCc2ccco2)cc1Cl | 24.6% | Not Active |  |
| CN(Cc1ccccc1)S(=O)(=O)c1cc(C(=O)O)c(NCc2ccco2)cc1Cl | inactive |  | Activity [10]: Active; Activity [12]: Active; Activity [3]: Active; Activity [13]: Active; concentration at 2.5 h [5]: 873 ng/mL; concentration at 0.5 h [6]: 1030 ng/mL; Kp at 0.5 h [7]: 0.0008; concentration at 0.5 h [8]: 0.8 ng/g; concentration at 2.5 h [9]: 0.1 ng/g; Activity [14]: Active |

More lines, main results first:

| inhibition [1] | IC50 [2] | SMILES | further results |
| --- | --- | --- | --- |
| inactive |  | CNC(=O)c1cc(S(=O)(=O)NC)c(Cl)cc1NCc1ccco1 | Activity [3]: Active |
| 19.1% | Not Active | CNC(=O)c1cc(C(=O)O)c(NCc2ccco2)cc1Cl |  |
| 8.56% | Not Active | NS(=O)(=O)c1cc(C(=O)O)c(NCc2ccco2)cc1Cl [FUROSEMIDE] | Kp at 2.5 h [4]: 0.005; concentration at 2.5 h [5]: 1630 ng/mL; concentration at 0.5 h [6]: 1730 ng/mL; Kp at 0.5 h [7]: 0.005; concentration at 0.5 h [8]: 8.7 ng/g; concentration at 2.5 h [9]: 7.8 ng/g |
| 15% |  | CNS(=O)(=O)c1cc(CO)c(NCc2ccco2)cc1Cl |  |
| 17.6% |  | CC(NS(=O)(=O)c1cc(C(=O)O)c(NCc2ccco2)cc1Cl)c1ccccc1 (stereo not drawn) |  |
| 21.3% |  | CCNS(=O)(=O)c1cc(C(=O)O)c(NCc2ccco2)cc1Cl |  |
| 14.1% |  | CNS(=O)(=O)c1cc(-c2nnn[nH]2)c(NCc2ccco2)cc1Cl |  |
| 27.8% | Not Active | COc1ccc(CNS(=O)(=O)c2cc(C(=O)O)c(NCc3ccco3)cc2Cl)cc1 |  |
| inactive |  | CNS(=O)(=O)c1cc(C(N)=O)c(NCc2ccco2)cc1Cl | Activity [10]: Active; Kp at 2.5 h [4]: 0.12; Activity [12]: Active; Activity [13]: Active; concentration at 2.5 h [5]: 29.3 ng/mL; concentration at 0.5 h [6]: 38.2 ng/mL; Kp at 0.5 h [7]: 0.14; concentration at 0.5 h [8]: 5.2 ng/g; concentration at 2.5 h [9]: 3.5 ng/g; Activity [14]: Active |
| inactive |  | CNS(=O)(=O)c1cc(C(=O)O)c(NCc2ccco2)cc1Cl | Activity [3]: Active |
| 39.2% |  | CCCCCCNS(=O)(=O)c1cc(C(=O)O)c(NCc2ccco2)cc1Cl |  |
| 20.2% | Not Active | CNS(=O)(=O)c1cc(-c2noc(=O)[nH]2)c(NCc2ccco2)cc1Cl |  |
|  | Not Active | CNS(=O)(=O)c1cc(C(O)C(F)(F)F)c(NCc2ccco2)cc1Cl (stereo not drawn) |  |
| inactive |  | CN(C)S(=O)(=O)c1cc(C(=O)O)c(NCc2ccco2)cc1Cl |  |
| 27.1% |  | CNS(=O)(=O)c1cc(C(=O)OC)c(NCc2ccco2)cc1Cl |  |
| 29.2% | Not Active | O=C(O)c1cc(S(=O)(=O)NC2CC2)c(Cl)cc1NCc1ccco1 |  |
| 17.4% |  | O=C(O)c1cc(S(=O)(=O)Nc2ccccc2)c(Cl)cc1NCc1ccco1 |  |
| 25.2% |  | CNS(=O)(=O)c1cc(C(=O)N(C)C)c(NCc2ccco2)cc1Cl | Kp at 2.5 h [4]: 0.22; Activity [3]: Active; concentration at 2.5 h [5]: 83.2 ng/mL; concentration at 0.5 h [6]: 302 ng/mL; Kp at 0.5 h [7]: 0.2; concentration at 0.5 h [8]: 61.1 ng/g; concentration at 2.5 h [9]: 18.5 ng/g |
